Experimental data: publication PMC4909612 (EBioMedicine, 2016)
Several values for one entry are separate records, joined by “and”; a condition that tells them apart may be missing. Identical values can stand only once.

Assays:
[1] = tested on: intracellular tyrosine kinase domain of human PDGFR-β; assay: PDGFR-β activity assay kit; format: biochemical; details: n = 6 each group
In short: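 Human PDGFR-β kinase activity was measured with a commercial PDGFR-β activity assay kit, n = 6 per group. Values are means ± SEM from three independent experiments, compared with the control group.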

[2] = biological target: human PDGFR-β (Met 1-Lys 531) protein (human) (UniProt P09619); assay: MST
[3] = biological target: human PDGFR-β (Met 1-Lys 531) protein (human) (UniProt P09619); assay: SPR
[4] = biological target: human PDGFR-β (Met 1-Lys 531) protein with the Phe136/Ala136 and Phe138/Ala138 mutations (human) (UniProt P09619); assay: SPR

In the case of `CCN(CC)CCNC(=O)c1c(C)[nH]c(/C=C2\C(=O)Nc3ccc(F)cc32)c1C` [sunitinib], the “effect on the activated intracellular tyrosine kinase domain / kinase activity of human PDGFR-β” value [1] is reported as “very obvious inhibitory effect”.

With destruxin A5 (peptide) the Kd [2] was 5.43 µM, the Kd [3] was 4.92 µM and 8.02 µM and the dH [3] was -2.28 kcal·M^(− 1). For the same compound, the Kd [4] was 99.5 µM.
